Laboratory results: ChEMBL document CHEMBL1123812, “Pyrroloisoquinoline antidepressants. 2. In-depth exploration of structure-activity relationships” (J Med Chem, 1987)
pKi: −log10 of the molar value. The source made the active and inactive calls.

Legend:
Mus musculus [1] = assay: Ability to antagonise intraperitoneal dose; inactive (<10% antagonism) at 30 mg/kg is represented as I-30.; type: functional, organism-based; design: dose 30 mg/kg
Summary of the method: (§1)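 Nonfasted male Swiss Webster mice, 18–24 g, ten per dose level and in saline controls. Test compound given ip 30 min before tetrabenazine 32 mg/kg ip; dose expressed as free base. Motor activity and ptosis scored. Control response ≤90% corrected by Abbott's formula.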

Mus musculus [2] = organism: Mus musculus; assay: Gross behavioral effects ascertained in mice; C indicates overt convulsant; type: functional, organism-based
Summary of the method: (§2)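 Male Swiss Webster mice, 18–24 g, three per dose, given ip doses of 1, 3, 10, 30, 100 and 300 mg/kg. Observed for gross behavior and held for 4 days. Scored as weak (W), stimulant (S), depressant (D) or convulsant (C).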

[3] = molecular target: Sodium-dependent serotonin transporter (Rattus norvegicus) (UniProt P31652); assay: Ability to inhibit the uptake of [3H]- serotonin(5-HT) 0.1 uM concentration at rat brain synaptosomes; type: functional, subcellular
Summary of the method: (§3)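 Male Wistar rat brain synaptosomes (P2 fraction): hypothalamus for NE, striatum for DA, cerebral cortex for 5-HT. Buffer is Tris- or HEPES-buffered salt medium with glucose, ascorbate and nialamide, pH 7.4 at 37 °C. Preincubated 10 min at 37 °C with compound. Uptake started with [3H]NE 100–300 nM, [3H]DA 50–300 nM or [3H]5-HT 100–200 nM, incubated 3 min (DA) or 6–10 min (NE, 5-HT). Blanks held on ice. Filtered, counted by scintillation.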

[4] = molecular target: Norepinephrine transporter (Rattus norvegicus) (UniProt Q9WTR4); assay: Ability to inhibit the uptake of [3H]norepinephrine (NE) 0.1 uM concentration at rat brain synaptosomes; type: functional, subcellular; summary of the method: as §3
Mus musculus [5] = assay: Ability to antagonise intraperitoneal dose; inactive (<10% antagonism) at 30 mgjkg is represented as I-30.; type: functional, organism-based; summary of the method: as §1
Rattus norvegicus = organism: Rattus norvegicus; assay: Ability to inhibit the uptake of tritiated dopamine (DA) 1 uM concentration; type: functional
Summary of the method: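 Rat brain synaptosomal [3H]dopamine uptake: striatal P2 fraction, test compound at 1.00 μM. Preincubated at 37 °C, then 50–300 nM [3H]DA for 3 min. Blanks on ice. Filtration and scintillation counting; percent inhibition of control uptake.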

Mus musculus [6] = organism: Mus musculus; assay: Antagonism of tetrabenazine (TBZ)-induced depression measured in mice by motor activity; type: functional; conditions: Mus musculus; read-out: ED50; summary of the method: as §1
Mus musculus [7] = organism: Mus musculus; assay: Antagonism of tetrabenazine (TBZ)-induced depression in mice measured for ptosis; type: functional; conditions: Mus musculus; read-out: ED50; summary of the method: as §1
Mus musculus [8] = organism: Mus musculus; assay: Gross behavioral effects ascertained in mice; D indicates significant depressant properties.; type: functional, organism-based
Summary of the method: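 Male Swiss Webster albino mice, 18–24 g, three per dose, given ip 1, 3, 10, 30, 100 and 300 mg/kg. Gross behaviour observed and held 4 days. Estimated LD50 range from lethality count on day 4. Scored as weak stimulant/depressant, significant stimulant, significant depressant or overt convulsant.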

Mus musculus [9] = organism: Mus musculus; assay: Gross behavioral effects ascertained in mice; W indicates weak stimulant or depressant activity of little significance.; type: functional, organism-based; summary of the method: as §2
[10] = molecular target: D(1A) dopamine receptor (Rattus norvegicus) (UniProt P18901); assay: Binding affinity towards Dopamine receptor D1 at 1.0 uM concentration
Summary of the method: (§4)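 Rat brain crude synaptic membranes in 20 mM NaHEPES pH 7.5. Ligands: α1 cortex […] 0.4 nM, nonspecific with (-)-NE 100 μM, 30 min at 25 °C. […] D2 striatum [3H]spiperone 0.05 nM with (+)-butaclamol 1 μM, 45 min at 37 °C. S1 cortex [3H]5-HT 1 nM plus glutathione and MgCl2, with 5-HT 10 μM, 20 min at 37 °C. […] Samples filtered on GF/B and counted.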

[11] = molecular target: Norepinephrine transporter (Rattus norvegicus, UniProt Q9WTR4); assay: Inhibition of uptake of tritiated norepinephrine (NE) in rat synaptosomes; type: subcellular, Brain
[12] = molecular target: Adrenergic receptor alpha-2 (Rattus norvegicus) (UniProt P22086+P19328+P22909); assay: Binding affinity towards alpha-2 adrenergic receptor at 1.0 uM concentration; type: protein assay
[13] = molecular target: D(2) dopamine receptor (Rattus norvegicus) (UniProt P61169); assay: Binding affinity towards dopamine receptor D2 at 1.0 uM concentration; summary of the method: as §4
Mus musculus [14] = organism: Mus musculus; assay: Gross behavioral effects ascertained in mice; S indicates significant stimulant properties.; type: functional, organism-based; summary of the method: as §2
[15] = molecular target: Muscarinic acetylcholine receptor (Rattus norvegicus) (UniProt P08482+P08483+P08485+P08911+P10980); assay: Binding affinity towards Muscarinic acetylcholine receptor at 1.0 uM concentration; type: protein assay
[16] = molecular target: Serotonin 2 (5-HT2) receptor (Rattus norvegicus) (UniProt P30994+P08909+P14842); assay: Binding affinity towards 5-hydroxytryptamine 2 receptor at 1.0 uM concentration; type: protein assay; summary of the method: as §4
[17] = molecular target: Adrenergic receptor alpha-1 (Rattus norvegicus) (UniProt P15823+P23944+P43140); assay: Binding affinity towards alpha-1 adrenergic receptor at 1.0 uM concentration; type: protein assay; summary of the method: as §4
[18] = molecular target: T1, Adrenergic receptor alpha-1 (Rattus norvegicus, UniProt P15823+P23944+P43140); assay: Binding affinity towards alpha-1 adrenergic receptor; type: protein assay
T1 sequence (P15823 whole entry): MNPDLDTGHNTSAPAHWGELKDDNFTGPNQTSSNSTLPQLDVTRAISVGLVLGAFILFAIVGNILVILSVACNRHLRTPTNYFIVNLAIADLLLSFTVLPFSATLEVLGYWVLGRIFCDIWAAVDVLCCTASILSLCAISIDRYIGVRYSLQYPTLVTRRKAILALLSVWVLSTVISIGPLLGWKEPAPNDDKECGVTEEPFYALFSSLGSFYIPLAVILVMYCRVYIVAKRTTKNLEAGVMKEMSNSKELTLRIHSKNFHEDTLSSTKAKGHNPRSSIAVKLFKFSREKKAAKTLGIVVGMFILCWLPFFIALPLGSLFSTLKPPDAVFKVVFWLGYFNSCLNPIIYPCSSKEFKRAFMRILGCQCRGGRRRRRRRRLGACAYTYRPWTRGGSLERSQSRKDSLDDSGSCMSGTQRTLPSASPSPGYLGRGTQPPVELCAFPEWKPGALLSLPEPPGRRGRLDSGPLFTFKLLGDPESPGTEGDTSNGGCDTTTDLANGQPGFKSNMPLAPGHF
T1 sequence (P23944 whole entry): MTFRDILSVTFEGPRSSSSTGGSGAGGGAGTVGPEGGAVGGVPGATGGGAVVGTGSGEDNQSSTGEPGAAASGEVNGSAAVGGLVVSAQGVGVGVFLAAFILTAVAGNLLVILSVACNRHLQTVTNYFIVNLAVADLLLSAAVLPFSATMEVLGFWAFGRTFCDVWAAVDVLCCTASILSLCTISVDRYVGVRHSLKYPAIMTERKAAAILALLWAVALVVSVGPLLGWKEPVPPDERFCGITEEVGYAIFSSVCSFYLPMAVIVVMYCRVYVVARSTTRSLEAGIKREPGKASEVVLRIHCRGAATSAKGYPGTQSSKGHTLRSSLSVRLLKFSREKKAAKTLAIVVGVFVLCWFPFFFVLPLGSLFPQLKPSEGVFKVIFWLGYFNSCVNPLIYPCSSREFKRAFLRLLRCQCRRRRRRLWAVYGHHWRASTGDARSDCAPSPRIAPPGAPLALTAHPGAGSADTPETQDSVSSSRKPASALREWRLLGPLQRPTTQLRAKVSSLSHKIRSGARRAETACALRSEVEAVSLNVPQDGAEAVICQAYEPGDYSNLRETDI
T1 sequence (P43140 whole entry): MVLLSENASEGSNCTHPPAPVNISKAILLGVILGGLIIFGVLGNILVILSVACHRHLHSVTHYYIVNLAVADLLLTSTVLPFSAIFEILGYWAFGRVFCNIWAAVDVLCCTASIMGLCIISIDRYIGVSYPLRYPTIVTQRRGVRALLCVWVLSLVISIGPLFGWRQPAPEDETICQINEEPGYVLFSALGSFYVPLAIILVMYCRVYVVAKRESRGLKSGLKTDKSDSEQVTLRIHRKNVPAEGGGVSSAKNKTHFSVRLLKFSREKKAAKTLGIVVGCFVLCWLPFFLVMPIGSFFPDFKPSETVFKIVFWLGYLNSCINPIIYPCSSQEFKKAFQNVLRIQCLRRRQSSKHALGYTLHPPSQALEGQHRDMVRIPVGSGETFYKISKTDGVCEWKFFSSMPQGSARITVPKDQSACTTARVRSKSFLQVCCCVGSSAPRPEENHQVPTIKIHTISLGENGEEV

D(2) dopamine receptor = D(2) dopamine receptor (Rattus norvegicus, UniProt P61169); assay: Binding affinity towards Dopamine receptor D2
[19] = molecular target: Serotonin 2 (5-HT2) receptor (Rattus norvegicus, UniProt P30994+P08909+P14842); assay: Binding affinity towards 5-hydroxytryptamine 2 receptor; type: protein assay
[20] = molecular target: Sodium-dependent dopamine transporter (Rattus norvegicus, UniProt P23977); assay: Inhibition of the uptake of tritiated dopamine (DA) in rat synaptosomes; type: subcellular, Brain
[21] = molecular target: Serotonin 1 (5-HT1) receptor (Rattus norvegicus) (UniProt P28564+P30940+P19327+P28565); assay: Binding affinity towards serotonin S1 receptor at 1.0 uM; type: protein assay; summary of the method: as §4

Sequence of Sodium-dependent dopamine transporter (P23977 whole entry): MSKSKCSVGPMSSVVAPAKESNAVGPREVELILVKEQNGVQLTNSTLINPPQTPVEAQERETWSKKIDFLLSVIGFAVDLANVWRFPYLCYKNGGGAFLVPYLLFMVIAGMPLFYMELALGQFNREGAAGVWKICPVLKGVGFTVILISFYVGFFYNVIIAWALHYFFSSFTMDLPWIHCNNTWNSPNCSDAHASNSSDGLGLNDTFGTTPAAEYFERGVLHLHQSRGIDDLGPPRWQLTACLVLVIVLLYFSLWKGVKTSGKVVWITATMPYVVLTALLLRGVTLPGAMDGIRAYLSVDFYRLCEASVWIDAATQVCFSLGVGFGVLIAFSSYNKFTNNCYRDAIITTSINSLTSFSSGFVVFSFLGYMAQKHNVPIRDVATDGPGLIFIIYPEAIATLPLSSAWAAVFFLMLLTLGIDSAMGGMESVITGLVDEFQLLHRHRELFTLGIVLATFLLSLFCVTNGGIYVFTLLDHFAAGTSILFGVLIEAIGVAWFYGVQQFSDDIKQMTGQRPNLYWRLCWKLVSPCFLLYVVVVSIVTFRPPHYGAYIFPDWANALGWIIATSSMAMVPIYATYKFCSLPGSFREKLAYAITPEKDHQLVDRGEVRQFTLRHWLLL
Sequence of Serotonin 2 (5-HT2) receptor (Rattus norvegicus) (P08909 whole entry, looked up): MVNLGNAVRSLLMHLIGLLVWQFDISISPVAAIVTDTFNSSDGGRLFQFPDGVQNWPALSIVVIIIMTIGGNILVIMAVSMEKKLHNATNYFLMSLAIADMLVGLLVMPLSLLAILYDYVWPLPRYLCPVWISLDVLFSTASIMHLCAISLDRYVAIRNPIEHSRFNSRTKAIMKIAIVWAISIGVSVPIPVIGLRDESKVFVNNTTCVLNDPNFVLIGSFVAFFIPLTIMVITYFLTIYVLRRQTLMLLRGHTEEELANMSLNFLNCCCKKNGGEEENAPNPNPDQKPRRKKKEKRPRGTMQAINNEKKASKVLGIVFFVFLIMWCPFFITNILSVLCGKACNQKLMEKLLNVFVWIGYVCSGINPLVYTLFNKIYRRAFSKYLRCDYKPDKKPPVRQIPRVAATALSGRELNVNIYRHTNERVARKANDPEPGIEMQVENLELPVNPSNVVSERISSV
Sequence of Serotonin 2 (5-HT2) receptor (Rattus norvegicus) (P14842 whole entry, looked up): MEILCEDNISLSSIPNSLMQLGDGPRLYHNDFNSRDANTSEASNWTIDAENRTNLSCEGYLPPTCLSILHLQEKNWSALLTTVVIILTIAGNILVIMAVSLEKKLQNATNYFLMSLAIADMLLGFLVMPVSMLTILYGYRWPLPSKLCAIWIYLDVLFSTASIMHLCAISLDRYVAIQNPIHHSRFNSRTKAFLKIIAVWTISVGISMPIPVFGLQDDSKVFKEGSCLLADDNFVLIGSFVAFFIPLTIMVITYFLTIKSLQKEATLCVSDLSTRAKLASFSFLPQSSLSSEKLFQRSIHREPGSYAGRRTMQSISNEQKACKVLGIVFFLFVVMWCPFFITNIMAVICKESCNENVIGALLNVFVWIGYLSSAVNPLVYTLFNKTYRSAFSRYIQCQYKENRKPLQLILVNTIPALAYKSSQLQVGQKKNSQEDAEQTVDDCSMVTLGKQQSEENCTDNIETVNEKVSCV
Sequence of Serotonin 2 (5-HT2) receptor (Rattus norvegicus) (P30994 whole entry, looked up): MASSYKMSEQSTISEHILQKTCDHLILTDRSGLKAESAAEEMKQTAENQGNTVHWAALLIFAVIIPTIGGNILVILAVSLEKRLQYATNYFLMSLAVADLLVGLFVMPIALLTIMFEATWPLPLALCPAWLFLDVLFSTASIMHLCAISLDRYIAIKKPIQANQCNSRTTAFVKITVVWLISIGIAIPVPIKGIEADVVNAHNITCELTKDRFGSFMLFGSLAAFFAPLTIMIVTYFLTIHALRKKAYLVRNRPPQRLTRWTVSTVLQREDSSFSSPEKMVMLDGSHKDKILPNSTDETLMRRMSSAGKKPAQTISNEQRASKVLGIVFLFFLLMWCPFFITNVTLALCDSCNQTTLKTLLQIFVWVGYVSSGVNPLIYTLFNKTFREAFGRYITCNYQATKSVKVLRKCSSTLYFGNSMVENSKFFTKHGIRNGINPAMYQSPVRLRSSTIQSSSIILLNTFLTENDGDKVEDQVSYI
Sequence of Norepinephrine transporter (Q9WTR4 whole entry): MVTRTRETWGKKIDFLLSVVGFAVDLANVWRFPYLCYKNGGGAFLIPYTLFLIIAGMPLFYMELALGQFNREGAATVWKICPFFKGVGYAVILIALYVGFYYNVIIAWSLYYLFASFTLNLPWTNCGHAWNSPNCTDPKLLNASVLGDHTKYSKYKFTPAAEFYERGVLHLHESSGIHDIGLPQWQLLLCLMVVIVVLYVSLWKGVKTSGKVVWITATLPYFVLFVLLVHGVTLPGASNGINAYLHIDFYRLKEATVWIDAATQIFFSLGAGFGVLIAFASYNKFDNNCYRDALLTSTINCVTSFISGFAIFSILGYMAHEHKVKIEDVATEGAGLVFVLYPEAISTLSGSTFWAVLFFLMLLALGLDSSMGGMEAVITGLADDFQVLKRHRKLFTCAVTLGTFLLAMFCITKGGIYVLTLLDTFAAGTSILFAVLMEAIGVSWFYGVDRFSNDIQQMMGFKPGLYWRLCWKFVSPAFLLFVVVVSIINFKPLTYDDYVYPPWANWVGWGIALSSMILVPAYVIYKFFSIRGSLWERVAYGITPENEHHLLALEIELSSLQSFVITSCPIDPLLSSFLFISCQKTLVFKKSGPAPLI
Sequence of D(2) dopamine receptor (Rattus norvegicus) (P61169 whole entry): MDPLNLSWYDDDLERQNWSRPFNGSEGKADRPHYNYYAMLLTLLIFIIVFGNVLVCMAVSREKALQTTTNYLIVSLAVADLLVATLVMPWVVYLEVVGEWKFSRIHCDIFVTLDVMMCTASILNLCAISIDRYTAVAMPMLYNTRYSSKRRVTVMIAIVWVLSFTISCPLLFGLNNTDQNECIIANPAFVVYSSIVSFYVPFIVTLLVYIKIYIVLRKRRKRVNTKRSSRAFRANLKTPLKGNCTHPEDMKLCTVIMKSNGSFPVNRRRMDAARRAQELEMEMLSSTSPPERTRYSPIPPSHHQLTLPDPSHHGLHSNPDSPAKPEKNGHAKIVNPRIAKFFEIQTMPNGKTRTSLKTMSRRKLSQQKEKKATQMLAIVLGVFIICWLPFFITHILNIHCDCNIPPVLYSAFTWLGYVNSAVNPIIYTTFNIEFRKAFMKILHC
Sequence of D(1A) dopamine receptor (Rattus norvegicus) (P18901 whole entry): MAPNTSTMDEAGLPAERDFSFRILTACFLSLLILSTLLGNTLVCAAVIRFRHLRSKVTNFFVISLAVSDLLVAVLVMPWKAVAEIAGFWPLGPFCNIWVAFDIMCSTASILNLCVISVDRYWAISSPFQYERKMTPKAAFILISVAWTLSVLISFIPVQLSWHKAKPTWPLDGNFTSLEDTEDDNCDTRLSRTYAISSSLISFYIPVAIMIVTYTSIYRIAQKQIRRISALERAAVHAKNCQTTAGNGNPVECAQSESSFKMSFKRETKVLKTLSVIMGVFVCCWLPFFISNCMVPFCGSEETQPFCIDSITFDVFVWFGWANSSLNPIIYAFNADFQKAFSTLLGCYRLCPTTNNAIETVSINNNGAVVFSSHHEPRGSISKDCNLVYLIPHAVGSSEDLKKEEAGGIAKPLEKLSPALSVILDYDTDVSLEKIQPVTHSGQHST
Sequence of D(2) dopamine receptor (P61169 whole entry): as the sequence (P61169 whole entry) above
Sequence of Sodium-dependent serotonin transporter (Rattus norvegicus) (P31652 whole entry): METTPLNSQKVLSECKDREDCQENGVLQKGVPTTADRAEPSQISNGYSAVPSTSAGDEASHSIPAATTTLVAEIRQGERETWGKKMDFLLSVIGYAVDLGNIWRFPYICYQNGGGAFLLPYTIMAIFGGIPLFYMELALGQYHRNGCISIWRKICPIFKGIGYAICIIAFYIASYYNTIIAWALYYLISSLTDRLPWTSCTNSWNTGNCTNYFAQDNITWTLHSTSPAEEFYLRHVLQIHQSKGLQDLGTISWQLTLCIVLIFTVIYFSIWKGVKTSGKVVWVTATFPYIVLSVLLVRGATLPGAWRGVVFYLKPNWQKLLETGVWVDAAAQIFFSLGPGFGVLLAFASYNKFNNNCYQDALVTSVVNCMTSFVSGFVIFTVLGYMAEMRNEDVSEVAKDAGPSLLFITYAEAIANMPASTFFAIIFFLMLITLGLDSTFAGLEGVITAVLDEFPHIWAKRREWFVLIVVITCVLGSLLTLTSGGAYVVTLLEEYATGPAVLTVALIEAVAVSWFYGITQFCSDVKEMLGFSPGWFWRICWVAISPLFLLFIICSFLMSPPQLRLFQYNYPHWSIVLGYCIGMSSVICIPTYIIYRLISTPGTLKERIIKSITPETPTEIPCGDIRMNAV
Sequence of Norepinephrine transporter (Rattus norvegicus) (Q9WTR4 as listed by the source): as the sequence (Q9WTR4 whole entry) above

C[C@@]12CCCN1C[C@@H](c1ccccc1)c1ccccc12
ED50 (Mus musculus [1]): inactive | behavior (Mus musculus [2]): Overt convulsant | inhibition [3]: 23% | inhibition [4]: 2% | ED50 (Mus musculus [5]): inactive | Inhibition (Rattus norvegicus): 25%

Br.CC(=O)Nc1ccc([C@@H]2CN3CCC[C@@H]3c3ccccc32)cc1
ED50 (Mus musculus [6]): 0.037 mg/kg | ED50 (Mus musculus [7]): 0.042 mg/kg | behavior (Mus musculus [8]): Significant depressant

Fc1ccc([C@@H]2CN3CCC[C@@H]3c3ccccc32)cc1
behavior (Mus musculus [9]): Partial stimulant | ED50 (Mus musculus [6]): ~0.2 mg/kg | ED50 (Mus musculus [7]): ~0.2 mg/kg | inhibition [10]: 56% | pKi [11]: 8.85

Br.Clc1ccc([C@@H]2CN3CCC[C@@H]3c3ccccc32)cc1
inhibition [12]: 35% | inhibition [13]: 35% | ED50 (Mus musculus [6]): 0.55 mg/kg | behavior (Mus musculus [14]): Stimulant | inhibition [15]: 0% | ED50 (Mus musculus [7]): 0.34 mg/kg | inhibition [16]: 59% | inhibition [17]: 61%

CSc1ccc([C@@H]2CN3CCC[C@@H]3c3ccccc32)cc1 (stereo in doubt; (+)-48b)
Ki [18]: 274 nM | pKi (D(2) dopamine receptor): 5.99 | Ki [19]: 142 nM

Br.COc1cc([C@@H]2CN3CCC[C@@H]3c3ccccc32)cc(OC)c1OC
inhibition [13]: 17% | pKi [20]: ~5.70 | behavior (Mus musculus [9]): Partial stimulant | ED50 (Mus musculus [6]): > 60 mg/kg | ED50 (Mus musculus [7]): 2.5 mg/kg | inhibition [21]: 31% | Ki [18]: 29 nM | inhibition [16]: 2% | pKi [11]: 6.79

COc1cccc([C@@H]2CN3CCC[C@@H]3c3ccccc32)c1
inhibition [12]: 37% | inhibition [13]: 27% | pKi [20]: 7.80 | behavior (Mus musculus [9]): Partial stimulant | ED50 (Mus musculus [6]): ~0.2 mg/kg | inhibition [15]: 1% | ED50 (Mus musculus [7]): 0.07 mg/kg | inhibition [10]: 40% | pKi [11]: 9.19 | inhibition [17]: 87%

FC(F)(F)c1cccc([C@@H]2CN3CCC[C@@H]3c3ccccc32)c1 (stereo in doubt; 37b)
pKi [20]: 7.27 | ED50 (Mus musculus [6]): 0.78 mg/kg | ED50 (Mus musculus [7]): 0.58 mg/kg | Ki [18]: 213 nM | pKi (D(2) dopamine receptor): 5.65 | pKi [11]: 9.02 | Ki [19]: 602 nM

COc1ccccc1[C@@H]1CN2CCC[C@@H]2c2ccccc21
behavior (Mus musculus [9]): Partial stimulant | ED50 (Mus musculus [6]): ~0.6 mg/kg | ED50 (Mus musculus [7]): ~0.3 mg/kg | inhibition [21]: 45% | inhibition [16]: 74%
